Measurements reported in ChEMBL document CHEMBL1125117, “Substituted 1,3-dihydro-2H-pyrrolo[2,3-b]pyridin-2-ones as potential antiinflammatory agents” (1990).

Key:
[1] = test system: Rattus norvegicus; experiment: In vivo inhibitory activity against cells in reverse passive Arthus reaction (RPAR) assay at dose 25 mg/kg in the pleural cavity of rats.; format: functional
Procedure, shortened: (§1)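 Male rats, five per group, dosed orally 1 h before iv BSA antigen (5 mg). Rabbit anti-BSA IgG (0.5 mg) given intrapleurally 30 min later. At 4 h, pleural exudate volume was measured and neutrophils counted (Coulter) after saline-EDTA lavage. Reported as % reduction in cells and fluid relative to control.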

[2] = test system: Rattus norvegicus; experiment: In vivo inhibitory activity against fluid in reverse passive Arthus reaction (RPAR) assay at dose 25 mg/kg in the pleural cavity of rats.; format: functional; procedure, shortened: as §1
[3] = target: T1, Polyunsaturated fatty acid 5-lipoxygenase (Homo sapiens) (UniProt P09917); experiment: In vitro inhibitory activity against 5-lipoxygenase in human polymorphonuclear (PMN) cells; settings: concentration not given here
T1 sequence (whole entry): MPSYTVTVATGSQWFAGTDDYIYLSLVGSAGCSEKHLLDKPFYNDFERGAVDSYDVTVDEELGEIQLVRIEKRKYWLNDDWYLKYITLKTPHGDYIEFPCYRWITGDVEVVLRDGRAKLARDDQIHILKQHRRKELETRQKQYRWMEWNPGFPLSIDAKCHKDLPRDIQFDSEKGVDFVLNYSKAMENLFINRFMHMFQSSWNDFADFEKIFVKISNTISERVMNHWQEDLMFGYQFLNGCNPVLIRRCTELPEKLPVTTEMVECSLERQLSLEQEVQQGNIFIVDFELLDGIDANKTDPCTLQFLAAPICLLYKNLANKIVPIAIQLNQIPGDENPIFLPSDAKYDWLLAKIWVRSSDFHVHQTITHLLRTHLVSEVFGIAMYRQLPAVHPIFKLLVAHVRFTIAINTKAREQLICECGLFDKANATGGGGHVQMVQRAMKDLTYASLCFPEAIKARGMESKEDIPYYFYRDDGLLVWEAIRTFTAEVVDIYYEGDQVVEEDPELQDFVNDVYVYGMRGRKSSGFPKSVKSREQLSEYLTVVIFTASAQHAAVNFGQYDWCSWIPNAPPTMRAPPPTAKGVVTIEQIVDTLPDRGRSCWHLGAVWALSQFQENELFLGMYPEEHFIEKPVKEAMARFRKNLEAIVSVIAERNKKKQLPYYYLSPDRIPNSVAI
Procedure, shortened: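 Human PMN neutrophils (2×10^7 cells/mL) in HEPES buffer with 1 mM CaCl2, preincubated 4 min with test compound in DMSO vehicle. Then stimulated with [14C]arachidonic acid plus calcium ionophore A23187 for 5 min and stopped with methanol. 5-HETE was quantitated by HPLC. Reported as % inhibition versus vehicle, tested at 15 μM.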

| inhibition [3] [%] | SMILES | inhibition in vivo at 25 mg/kg [1] [%] | inhibition in vivo at 25 mg/kg [2] [%] |
| --- | --- | --- | --- |
| 6 | CC(C)N1C(=O)C(C)(C)c2cccnc21 | 34 | 14 |
| 26 | CC1(C)C(=O)N(Cc2ccc(Cl)cc2)c2ncccc21 | 6 | 0 |
| 0 | COCCSC1(C)C(=O)N(c2ccccc2)c2ncccc21 (configuration not stated) | 26 | 23 |
| 13 | CC1(C)C(=O)N(c2ccc(S(C)(=O)=O)cc2)c2ncccc21 | 42 | 0 |
| – | CC1(C)C(=O)Nc2ncccc21 | 46 | 38 |
| – | CC1(Sc2ccccc2)C(=O)N(c2ccccc2)c2ncccc21 (configuration not stated) | 0 | 0 |
| 0 | CC(C)c1ccc(N2C(=O)C(C)(C)c3cccnc32)cc1 | 29 | 6 |
| 12 | CCC1(CC)C(=O)N(c2ccccc2)c2ncccc21 | 13 | 0 |
| 0 | CC1(C)C(=O)N(c2ccccc2Cl)c2ncccc21 | 14 | 3 |
| – | CC1(C)C(=O)N(c2ccc(Cl)cc2)c2ccccc21 | 0 | 0 |
| 17 | CC1(C)C(=S)N(c2ccc(Cl)cc2)c2ncccc21 | 41 | 42 |
| 34 | CC1(C)C(=O)N(c2cccc(C(F)(F)F)c2)c2ncccc21 | 35 | 10 |
| 21 | CSC1(C)C(=O)N(c2ccccc2)c2ncccc21 (configuration not stated) | 34 | 53 |
| 23 | CSc1ccc(N2C(=O)C(C)(C)c3cccnc32)cc1 | 29 | 37 |
| 0 | CC1(F)C(=O)N(c2ccccc2)c2ncccc21 (configuration not stated) | 50 | 35 |
| 7 | CC1(C)C(=O)N(c2ccc(F)cc2F)c2ncccc21 | 61 | 19 |
| 20 | CC1(C)C(=O)N(c2ccc(Cl)cc2Cl)c2ncccc21 | 16 | 8 |
| – | CC1(C)C(=O)N(c2cc(Cl)cc(Cl)c2)c2ncccc21 | 49 | 33 |
| 17 | CC1(Cc2ccccc2)C(=O)N(c2ccccc2)c2ncccc21 (configuration not stated) | 9 | 0 |
| 13 | CCC1(C)C(=O)N(c2ccccc2)c2ncccc21 (configuration not stated) | 36 | 12 |
| 2 | CC1(C)C(=O)N(Cc2ccccc2)c2ncccc21 | 12 | 12 |
| 0 | CC1C(=O)N(c2ccccc2)c2ncccc21 (configuration not stated) | 29 | 18 |
| 13 | CCCCC1(C)C(=O)N(c2ccccc2)c2ncccc21 (configuration not stated) | 21 | 5 |
| 11 | CC1(C)C(=O)N(c2ccc(Br)cc2)c2ncccc21 | 46 | 55 |
| 34 | CC1(C)C(=O)N(c2ccc(Cl)cc2)c2ncc(Br)cc21 | 29 | 0 |
| 7 | Cc1c(Cl)cccc1N1C(=O)C(C)(C)c2cccnc21 | 14 | 0 |
| 11 | C[S+]([O-])c1ccc(N2C(=O)C(C)(C)c3cccnc32)cc1 (configuration not stated) | 39 | 0 |
